According to ChEMBL document CHEMBL1817572, “New, potent, selective, and short-acting peptidic V1a receptor agonists” (J Med Chem, 2011):
Numbered stars: 1 amine (or outer) side, 2 acyl side, 3 side chain; on linkers, the order of the positions; unused ones are H or OH. Bridge positions count the residues as written; N and C are the ends. Square brackets hold non-standard residues; d marks the D form. Peptide text beside a SMILES is read from it. Orn(iPr) = CC(C)NCCC[C@H](N)C(=O)O; X1 = CCNCCC[C@H](N[*:1])C(=O)[*:2]; 2Thi = N[C@@H](Cc1cccs1)C(=O)O; Cha = N[C@@H](CC1CCCCC1)C(=O)O; Dab = NCC[C@H](N)C(=O)O

Columns and labels:
[1] = target: Vasopressin V1a/V2 (Homo sapiens) (UniProt P30518+P37288); assay: Selectivity ratio of EC50 for human vasopressin V2 receptor to EC50 for human vasopressin V1a receptor
Vasopressin V1a receptor [2] = target: T1, Vasopressin V1a receptor (Homo sapiens, UniProt P37288); assay: Agonist activity at recombinant human vasopressin V1a receptor expressed in HEK293 cells by luciferase reporter gene assay; type: functional, cell-based; conditions: read-out: EC50
Target sequence in this assay (P37288 whole entry): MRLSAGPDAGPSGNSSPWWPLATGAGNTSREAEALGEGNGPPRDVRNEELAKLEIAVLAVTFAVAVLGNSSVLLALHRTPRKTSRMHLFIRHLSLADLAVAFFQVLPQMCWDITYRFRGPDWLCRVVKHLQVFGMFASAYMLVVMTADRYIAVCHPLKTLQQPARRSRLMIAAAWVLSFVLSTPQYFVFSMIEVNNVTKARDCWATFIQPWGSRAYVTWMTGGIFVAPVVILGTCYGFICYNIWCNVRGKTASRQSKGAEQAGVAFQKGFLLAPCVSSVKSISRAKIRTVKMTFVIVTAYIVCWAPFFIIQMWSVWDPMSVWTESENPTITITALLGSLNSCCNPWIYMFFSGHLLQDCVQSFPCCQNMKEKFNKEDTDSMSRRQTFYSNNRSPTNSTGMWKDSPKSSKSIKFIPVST

Vasopressin V1b receptor = target: T2, Vasopressin V1b receptor (Homo sapiens, UniProt P47901); assay: Agonist activity at recombinant human vasopressin V1b receptor expressed in Flp-In-293 cells by luciferase reporter gene assay; type: functional, cell-based; conditions: read-out: EC50
T2 sequence (P47901 whole entry): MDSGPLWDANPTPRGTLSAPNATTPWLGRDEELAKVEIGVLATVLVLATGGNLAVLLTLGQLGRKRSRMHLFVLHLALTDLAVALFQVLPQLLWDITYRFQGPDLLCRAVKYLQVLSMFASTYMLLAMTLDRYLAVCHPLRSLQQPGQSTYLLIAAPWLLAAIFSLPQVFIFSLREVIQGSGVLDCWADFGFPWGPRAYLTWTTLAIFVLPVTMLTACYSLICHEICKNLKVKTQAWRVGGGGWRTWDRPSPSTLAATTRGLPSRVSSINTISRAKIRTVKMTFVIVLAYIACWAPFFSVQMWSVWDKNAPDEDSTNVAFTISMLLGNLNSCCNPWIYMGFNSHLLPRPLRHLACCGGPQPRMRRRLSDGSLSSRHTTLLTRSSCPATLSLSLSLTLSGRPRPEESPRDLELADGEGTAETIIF
How it was run: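 Reporter gene assays in HEK293 cells transiently cotransfected with V1a (human or rat) or human V2 receptor vector plus NFAT-luciferase (V1a) or CRE-luciferase (V2) reporter; V1b in Flp-In-293 stably expressing receptor, OT in CHO-K1 stably expressing receptor, both transiently transfected with NFAT-luciferase. Two days post-transfection, peptides added for 5 h at 37 °C, lysis with luciferin, luminescence read.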

Vasopressin V2 receptor [3] = target: T3, Vasopressin V2 receptor (Homo sapiens, UniProt P30518); assay: Agonist activity at recombinant human vasopressin V2 receptor expressed in HEK293 cells by luciferase reporter gene assay; type: functional, cell-based
Oxytocin receptor = target: T4, Oxytocin receptor (Homo sapiens, UniProt P30559); assay: Agonist activity at human OT receptor expressed in CHO-K1 cells by luciferase reporter gene assay; type: functional, cell-based
T4 sequence (P30559 whole entry): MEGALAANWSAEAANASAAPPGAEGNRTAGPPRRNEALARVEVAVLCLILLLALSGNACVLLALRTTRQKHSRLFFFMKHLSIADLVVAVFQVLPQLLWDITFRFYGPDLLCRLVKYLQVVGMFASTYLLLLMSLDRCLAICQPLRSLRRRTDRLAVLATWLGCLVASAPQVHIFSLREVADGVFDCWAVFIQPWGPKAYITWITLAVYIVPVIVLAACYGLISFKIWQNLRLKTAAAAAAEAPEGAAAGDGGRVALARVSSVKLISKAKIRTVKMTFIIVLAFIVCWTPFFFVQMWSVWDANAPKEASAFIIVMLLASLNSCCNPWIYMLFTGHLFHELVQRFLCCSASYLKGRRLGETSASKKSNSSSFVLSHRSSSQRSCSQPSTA

Homo sapiens [4] = species: Homo sapiens; assay: Selectivity ratio of EC50 for human vasopressin V1b receptor to EC50 for human vasopressin V1a receptor
Homo sapiens [5] = species: Homo sapiens; assay: Selectivity ratio of EC50 for human oxytocin receptor to EC50 for human vasopressin V1a receptor
Vasopressin V1a receptor [6] = target: Vasopressin V1a receptor (Rattus norvegicus, UniProt P30560); assay: Agonist activity at recombinant rat vasopressin V1a receptor expressed in HEK293 cells by luciferase reporter gene assay; type: functional, cell-based; conditions: read-out: EC50
Rattus norvegicus [7] = assay: Vasoconstriction in Wistar rat assessed as assessed as decay in vasopressive duration of action at 6 nmol/kg, iv bolus measured over 10 sec interval; type: functional
How it was run: (§1)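 Fasted male Wistar rats (206–340 g) under isoflurane, then thiobutabarbital 150 mg/kg ip, ventilated, 37–38 °C, with carotid pressure and jugular dosing. Dibenamine 1.8 mg/rat iv pretreatment. Sequence: iv boluses (0.5 mL/kg) of heparinized vehicle, then two reference doses of 0.1 nmol/kg, then two test doses; one matches the reference diastolic pressure rise. Relative duration = reference decay rate / test decay rate; mean ± SEM.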

Rattus norvegicus [8] = assay: Vasoconstriction in Wistar rat assessed as assessed as decay in vasopressive duration of action at 0.2 nmol/kg, iv bolus measured over 10 sec interval; type: functional
Vasopressin V2 receptor [9] = target: T3, Vasopressin V2 receptor; assay: Partial agonist activity at recombinant human vasopressin V2 receptor expressed in HEK293 cells by luciferase reporter gene assay; type: functional, cell-based
How it was run: (§2)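 Same luciferase reporter systems (OT in stable CHO-K1, V1b in stable Flp-In-293, each with transient NFAT-luciferase; V1a in HEK293 with NFAT-luciferase, V2 in HEK293 with CRE-luciferase). Peptides added for 5 h at 37 °C two days post-transfection, luminescence read. Partial agonism means efficacy <70%.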

[10] = target: T5, Vasopressin V1b receptor (Homo sapiens) (UniProt P47901); assay: Partial agonist activity at recombinant human vasopressin V1b receptor expressed in Flp-In-293 cells by luciferase reporter gene assay; type: functional, cell-based; how it was run: as §2
T5 sequence (whole entry): T2 sequence (P47901 whole entry)

Rattus norvegicus [11] = assay: Vasoconstriction in Wistar rat assessed as assessed as decay in vasopressive duration of action at 0.6 nmol/kg, iv bolus measured over 10 sec interval; type: functional; how it was run: as §1
Rattus norvegicus [12] = assay: Vasoconstriction in Wistar rat assessed as assessed as decay in vasopressive duration of action at 0.1 nmol/kg, iv bolus measured over 10 sec interval; type: functional
Vasopressin V1a receptor [13] = target: T1, Vasopressin V1a receptor; assay: Partial agonist activity at recombinant human vasopressin V1a receptor expressed in HEK293 cells by luciferase reporter gene assay; type: functional, cell-based; how it was run: as §2
Target sequence in this assay (P37288 whole entry, looked up): as the sequence (P37288 whole entry) above

Rattus norvegicus [14] = assay: Vasoconstriction in Wistar rat assessed as assessed as decay in vasopressive duration of action at 2 nmol/kg, iv bolus measured over 10 sec interval; type: functional; how it was run: as §1

T3 sequence (P30518 whole entry): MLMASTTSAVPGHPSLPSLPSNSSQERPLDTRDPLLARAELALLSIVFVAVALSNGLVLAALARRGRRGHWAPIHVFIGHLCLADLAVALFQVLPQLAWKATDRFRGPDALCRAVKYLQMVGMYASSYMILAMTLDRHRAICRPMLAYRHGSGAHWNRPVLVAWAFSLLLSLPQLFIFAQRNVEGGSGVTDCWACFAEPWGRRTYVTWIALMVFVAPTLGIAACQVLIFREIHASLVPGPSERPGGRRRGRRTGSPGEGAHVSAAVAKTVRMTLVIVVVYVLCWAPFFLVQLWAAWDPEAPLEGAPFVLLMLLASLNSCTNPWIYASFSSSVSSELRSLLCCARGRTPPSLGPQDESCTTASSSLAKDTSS
Vasopressin V1a/V2 (Homo sapiens), sequence (P30518 whole entry, looked up): as the sequence (P30518 whole entry) above
Vasopressin V1a/V2 (Homo sapiens), sequence (P37288 whole entry, looked up): as the sequence (P37288 whole entry) above
Vasopressin V1a receptor (Rattus norvegicus, UniProt P30560), sequence (P30560 whole entry): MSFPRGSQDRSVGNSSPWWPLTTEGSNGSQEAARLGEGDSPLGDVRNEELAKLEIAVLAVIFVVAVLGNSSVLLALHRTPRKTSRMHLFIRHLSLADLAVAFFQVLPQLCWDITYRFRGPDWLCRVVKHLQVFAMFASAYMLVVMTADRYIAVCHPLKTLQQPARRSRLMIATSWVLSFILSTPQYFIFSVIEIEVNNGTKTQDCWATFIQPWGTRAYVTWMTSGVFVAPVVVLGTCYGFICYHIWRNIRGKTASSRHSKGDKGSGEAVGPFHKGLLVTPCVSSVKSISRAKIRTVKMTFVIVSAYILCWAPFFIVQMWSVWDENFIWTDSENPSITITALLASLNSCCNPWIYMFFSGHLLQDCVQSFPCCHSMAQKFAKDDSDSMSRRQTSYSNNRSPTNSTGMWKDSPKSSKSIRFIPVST

| SMILES | Ratio EC50 [1] | EC50 (Vasopressin V1a receptor [2]) | EC50 (Vasopressin V1b receptor) | EC50 (Vasopressin V2 receptor [3]; hek293, read-out: EC50) | EC50 (Vasopressin V2 receptor [3]; read-out: pEC50 (converted)) | EC50 (Oxytocin receptor; cho-k1, read-out: EC50) | EC50 (Oxytocin receptor; read-out: pEC50 (converted)) | Ratio EC50 (Homo sapiens [4]) | Ratio EC50 (Homo sapiens [5]) | EC50 (Vasopressin V1a receptor [6]) | Time (Rattus norvegicus [7]) | EC50 (Vasopressin V2 receptor [3]; read-out: EC50) | EC50 (Oxytocin receptor; read-out: EC50) | Time (Rattus norvegicus [8]) | Efficacy (Vasopressin V2 receptor [9]) | Efficacy [10] | Time (Rattus norvegicus [11]) | Time (Rattus norvegicus [12]) | Efficacy (Vasopressin V1a receptor [13]) | Time (Rattus norvegicus [14]) |
| --- | --- | --- | --- | --- | --- | --- | --- | --- | --- | --- | --- | --- | --- | --- | --- | --- | --- | --- | --- | --- |
| CCNCCC[C@H](NC(=O)[C@@H]1CCCN1C(=O)[C@@H]1CSSC[C@H](N)C(=O)N[C@@H](Cc2ccccc2)C(=O)N[C@@H]([C@@H](C)CC)C(=O)N[C@@H](CC(N)=O)C(=O)N[C@@H](CC(N)=O)C(=O)N1)C(=O)NCC(N)=O (H-CFINNCP[X1]G-NH2; disulfide 1-6) | > 10000 | 0.00099 µM | 0.12 µM | > 10 µM | > 10 µM | > 10 µM | > 10 µM | 120 | > 10000 | 0.008 µM | 2.4 unitless ratio |  |  |  |  |  |  |  |  |  |
| CCNCCC[C@H](NC(=O)[C@@H]1CCCN1C(=O)[C@@H]1CSSC[C@H](N)C(=O)N[C@@H](Cc2ccccc2)C(=O)N[C@@H]([C@@H](C)CC)C(=O)N[C@@H](CCC(N)=O)C(=O)N[C@@H](CC(N)=O)C(=O)N1)C(=O)NCC(N)=O (H-CFIQNCP[X1]G-NH2; disulfide 1-6) | 450 | 0.00057 µM | 0.032 µM |  |  |  |  | 56 | 56 | 0.00016 µM |  | 0.26 µM | 0.032 µM | 2.1 min | < 70% | < 70% |  |  |  |  |
| CC[C@H](C)[C@@H]1NC(=O)[C@H](Cc2cccs2)NC(=O)[C@@H](N)CSSC[C@@H](C(=O)N2CCC[C@H]2C(=O)N[C@@H](CCCNC(C)C)C(=O)NCC(N)=O)NC(=O)[C@H](CC(N)=O)NC(=O)[C@H](CCC(N)=O)NC1=O (H-C[2Thi]IQNCP[Orn(iPr)]G-NH2; disulfide 1-6) | 560 | 0.00069 µM | 0.37 µM |  |  |  |  | 530 | 150 | 0.00032 µM |  | 0.39 µM | 0.11 µM |  | < 70% |  | 2.7 unitless ratio |  |  |  |
| NCCC[C@H](NC(=O)[C@@H]1CCCN1C(=O)[C@@H]1CSSC[C@H](N)C(=O)N[C@@H](Cc2ccc(O)cc2)C(=O)N[C@@H](Cc2ccccc2)C(=O)N[C@@H](CCC(N)=O)C(=O)N[C@@H](CC(N)=O)C(=O)N1)C(=O)NCC(N)=O [ORNIPRESSIN] |  |  | 0.0075 µM |  |  |  |  |  |  |  |  |  | 0.071 µM |  |  |  |  | 1.1 unitless ratio |  |  |
| CC[C@H](C)[C@@H]1NC(=O)[C@H](Cc2ccccc2)NC(=O)[C@@H](N)CSSC[C@@H](C(=O)N2CCC[C@H]2C(=O)N[C@@H](CCCNC(C)C)C(=O)NCC(N)=O)NC(=O)[C@H](CC(N)=O)NC(=O)[C@H](CCC(N)=O)NC1=O (H-CFIQNCP[Orn(iPr)]G-NH2; disulfide 1-6) | 760 | 0.00038 µM | 0.044 µM |  |  |  |  | 110 | 86 | 0.00013 µM |  | 0.29 µM | 0.033 µM | 2.3 min | < 70% |  |  |  | < 70% |  |
| CC[C@H](C)[C@@H]1NC(=O)[C@H](CC2CCCCC2)NC(=O)[C@@H](N)CSSC[C@@H](C(=O)N2CCC[C@H]2C(=O)N[C@@H](CCN)C(=O)NCC(N)=O)NC(=O)[C@H](CC(N)=O)NC(=O)[C@H](CCC(N)=O)NC1=O (H-C[Cha]IQNCP[Dab]G-NH2; disulfide 1-6) | 3000 | 0.00025 µM | 0.008 µM |  |  | > 10 µM | > 10 µM | 32 | > 40000 | 0.0021 µM |  | 0.76 µM |  |  |  |  |  |  |  | 3.1 unitless ratio |
